Measured values as given in ChEMBL document CHEMBL1152334, “Quassinoid inhibition of AP-1 function does not correlate with cytotoxicity or protein synthesis inhibition” (J Nat Prod, 2009).
Activity calls are given as the source filed them. No cut-off for these calls is given here.

Tests used:
[1] = Growth inhibition of human NCI60 cells; type: functional
[2] = Inhibition of protein synthesis in cell-free extract of mouse Krebs2 cells by SDS-PAGE; type: functional
HeLa = assay: Inhibition of protein synthesis in human HeLa cells assessed as [35S]methionine incorporation into protein treated for 45 mins before [35S]methionine addition by Whatman paper analysis; type: functional, cell-based
[3] = target: Transcription factor Jun (Homo sapiens) (UniProt P05412); assay: Inhibition of TPA-induced AP1 transfected in HEK293 cells assessed as inhibition of […] reporter activity at 0.1 to 10 uM treated 1 hr before TPA stimulation measured after 18 hrs by luciferase reporter gene assay; type: cell-based
Sequence of Transcription factor Jun (Homo sapiens) (P05412 whole entry): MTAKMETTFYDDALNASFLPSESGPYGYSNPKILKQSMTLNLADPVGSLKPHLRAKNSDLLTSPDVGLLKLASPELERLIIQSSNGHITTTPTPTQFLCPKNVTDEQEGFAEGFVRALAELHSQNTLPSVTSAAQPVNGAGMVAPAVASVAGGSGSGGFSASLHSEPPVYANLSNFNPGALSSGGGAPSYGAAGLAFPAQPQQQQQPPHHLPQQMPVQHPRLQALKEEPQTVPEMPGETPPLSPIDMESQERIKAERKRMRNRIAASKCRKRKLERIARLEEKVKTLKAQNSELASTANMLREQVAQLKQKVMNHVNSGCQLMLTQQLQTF
Outline: (§1)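 HEK293 cells were grown in DMEM with 10% FBS at 37 °C and 5% CO2. They were transiently transfected with a luciferase reporter (0.1 µg/well); reporters were AP-1 (four TRE consensus copies from GCN4), NF-κB (five responsive-element copies) or SRE. After 24 h, medium went to DMEM with 0.2% FBS. Cells were pretreated 1 h with compound or DMSO, then given TPA 10 ng/mL for 18 h. Firefly luciferase was read from passive-lysis lysates, TPA alone = 100%, in quadruplicate.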

Nucleic Acid = assay: Inhibition of TPA-induced SRE transfected in HEK293 cells at 0.1 to 10 uM treated 1 hr before TPA stimulation measured after 18 hrs by luciferase reporter gene assay; type: cell-based; outline: as §1
HEK293 = assay: Inhibition of TPA-induced NF-kappaB transfected in HEK293 cells at 0.1 to 10 uM treated 1 hr before TPA stimulation measured after 18 hrs by luciferase reporter gene assay; type: cell-based; outline: as §1
[4] = Growth inhibition of human AP-1 beta-lactamase reporter screening assay cells at 1 uM; details: AP-1 reporter cells

SMILES: CC(=O)O[C@H]1C(=O)O[C@@H]2C[C@H]3C(C)=CC(=O)[C@@H](O)[C@]3(C)[C@H]3[C@]4(O)OC[C@]32[C@@H]1[C@@H](C)[C@H]4O [HOLACANTHONE]
- GI50 ([1]; Homo sapiens, NCI60): 30 nM

SMILES: CC(C)=CC(=O)O[C@@H]1[C@H]2C(C)=CC(=O)[C@@H](O)[C@]2(C)[C@H]2[C@@]3(O)OC[C@@]24[C@@H]1OC(=O)C[C@H]4[C@@H](C)[C@H]3O
- GI50 ([1]; Homo sapiens, NCI60): 19 nM

SMILES: COC(=O)[C@@]12OC[C@]34[C@H]([C@@H](O)C1O)[C@@]1(C)CC(=O)C(OC(=O)/C=C(/c5ccccc5)C(F)(F)F)=C(C)[C@@H]1C[C@H]3OC(=O)[C@H](O)[C@H]42 (some centres undefined)
- GI50 ([1]; Homo sapiens, NCI60): 7400 nM

SMILES: COC(=O)[C@@]12OC[C@]34[C@H]([C@@H](O)[C@@H]1O)[C@@]1(C)C=C5OC(=O)C=C5[C@@H](C)[C@@H]1C[C@H]3OC(=O)[C@H](O)[C@@H]24
- GI50 ([1]; Homo sapiens, NCI60): 160 nM

SMILES: C=C1[C@@H](O)[C@@]2(O)OC[C@@]34[C@H]1[C@@H](OC(=O)C/C=C/CCCCCCCC)C(=O)O[C@@H]3C[C@H]1C(C)=CC(=O)[C@@H](O)[C@]1(C)[C@@H]24
- IC50 [2]: <10000 nM
- GI50 ([1]; Homo sapiens, NCI60): 24 nM
- IC50 (HeLa): > 2000 nM

SMILES: CC(C)CC(=O)O[C@H]1C(=O)O[C@@H]2C[C@H]3[C@H](C)C(=O)C(O[C@@H]4O[C@H](CO)[C@@H](O)[C@H](O)[C@H]4O)=C[C@]3(C)[C@H]3[C@@H](O)[C@H](O)[C@]4(C(=O)O)OC[C@]32[C@@H]14 [BRUCEOSIDE E]
- GI50 ([1]; Homo sapiens, NCI60): 52000 nM

SMILES: CC1=CC(=O)[C@@H](O)[C@]2(C)[C@H]3[C@]4(O)OC[C@]35[C@H]([C@@H](C)[C@H]4O)[C@@H](O)C(=O)O[C@@H]5C[C@@H]12 [GLAUCARUBOLONE]
- GI50 ([1]; Homo sapiens, NCI60): 290 nM

SMILES: COC(=O)[C@]12OC[C@]34[C@H]([C@@H](O)[C@@H]1O)[C@@]1(C)CC(=O)C(O)=C(C)[C@@H]1C[C@H]3OC(=O)[C@H](OC(=O)C=C(C)C)[C@@H]24 [BRUSATOL]
- IC50 [2]: 230 nM
- inhibition [3]: inactive
- inhibition (Nucleic Acid): inactive
- GI50 ([1]; Homo sapiens, NCI60): 260 nM
- inhibition (HEK293): inactive
- IC50 (HeLa): < 1000 nM

SMILES: C/C=C(\C)C(=O)O[C@@H]1[C@H]2C(C)=CC(=O)[C@@H](O)[C@]2(C)[C@H]2[C@@]3(O)OC[C@]24[C@H]([C@@H](C)[C@H]3O)[C@@H](OC(C)=O)C(=O)O[C@H]14 [HANNOAENONE]
- GI50 ([1]; Homo sapiens, NCI60): 40 nM

SMILES: CC[C@](C)(O)C(=O)O[C@H]1C(=O)O[C@@H]2C[C@H]3C(C)=CC(=O)[C@@H](O)[C@]3(C)[C@H]3[C@@]4(O)OC[C@]32[C@@H]1[C@@H](C)[C@H]4O (stereo in doubt) [GLAUCARUBINONE]
- GI50 [1]: 21000 nM

SMILES: COC(=O)[C@@]12OC[C@]34[C@H]([C@@H](O)[C@@H]1O)[C@@]1(C)CC(=O)C(O)=C(C)[C@@H]1C[C@H]3OC(=O)[C@H](OC(=O)/C=C(\C)C(C)C)[C@@H]24 [BRUCEANTIN]
- IC50 [2]: 410 nM
- GI50 ([1]; Homo sapiens, NCI60): 5 nM
- IC50 (HeLa): 51 nM

SMILES: CC[C@@H](C)C(=O)O[C@H]1C(=O)O[C@@H]2C[C@H]3C(C)=CC(=O)[C@@H](O)[C@]3(C)[C@H]3[C@@H](O)[C@H](O)[C@]4(C)OC[C@]32[C@@H]14 [SIMALIKALACTONE D]
- GI50 ([1]; Homo sapiens, NCI60): 39 nM

SMILES: COC(=O)[C@@]12OC[C@]34[C@H]([C@@H](O)C1O)[C@@]1(C)CC(=O)C(OC(=O)CC(C)C(F)(F)F)=C(C)[C@@H]1C[C@H]3OC(=O)[C@H](O)[C@H]42 (some centres undefined)
- GI50 ([1]; Homo sapiens, NCI60): 2900 nM

SMILES: C=C1[C@@H](O)[C@]2(O)OC[C@@]34[C@H]1[C@@H](OC(=O)C/C=C/CCCCCCCC)C(=O)O[C@@H]3C[C@H]1C(C)=CC(=O)[C@@H](O)[C@]1(C)[C@@H]24
- GI50 ([1]; Homo sapiens, NCI60): 24 nM

SMILES: COC(=O)[C@]12OC[C@]34[C@H]([C@@H](O)[C@@H]1O)[C@@]1(C)C=C5OC(=O)C=C5[C@@H](C)[C@@H]1C[C@H]3OC(=O)[C@H](OC(C)=O)[C@@H]24 [SERGEOLIDE]
- IC50 [2]: 70 nM
- GI50 ([1]; Homo sapiens, NCI60): 3.8 nM
- IC50 (HeLa): < 1000 nM

SMILES: COC(=O)[C@@]12OC[C@]34[C@H]([C@H](O)[C@@H]1O)[C@@]1(C)CC(=O)C(OC(C)=O)=C(C)[C@H]1C[C@H]3OC(=O)[C@@H](OC(=O)C=C(C)C)[C@@H]24
- GI50 ([1]; Homo sapiens, NCI60): 790 nM

SMILES: CC[C@](C)(O)C(=O)O[C@H]1C(=O)O[C@@H]2C[C@H]3C(C)=CC(=O)[C@@H](O)[C@]3(C)[C@H]3[C@@]4(O)OC[C@]32[C@@H]1[C@@H](C)[C@H]4O (stereo in doubt; 4) [GLAUCARUBINONE]
- IC50 [2]: 290 nM
- GI50 [1]: 1800 nM
- inhibition at 1 µM [4]: < 25%
- IC50 (HeLa): 270 nM

SMILES: CC(C)=CC(=O)O[C@H]1C(=O)O[C@@H]2C[C@H]3C(C)=CC(=O)[C@@H](O)[C@]3(C)[C@H]3[C@@]4(O)OC[C@]32[C@@H]1[C@@H](C)[C@H]4O
- GI50 ([1]; Homo sapiens, NCI60): 21 nM

SMILES: CC[C@@](O)(CC(=O)O[C@@H]1C(=O)O[C@@H]2C[C@@H]3C(C)=CC(=O)[C@H](O)[C@]3(C)[C@H]3[C@]4(O)OC[C@]32[C@@H]1[C@@H](C)[C@H]4O)C(C)C [PENINSULARINONE]
- GI50 ([1]; Homo sapiens, NCI60): 1 nM

SMILES: CC1=CC(=O)[C@H](O)[C@@]2(C)[C@@H]1C[C@H]1OC(=O)[C@@H](OC(=O)C(C)(C)CO)[C@@H]3[C@@H](C)[C@@H](O)[C@]4(O)OC[C@@]31[C@@H]42
- GI50 ([1]; Homo sapiens, NCI60): 95 nM

SMILES: CC1=CC(=O)[C@H](O)[C@@]2(C)[C@@H]1C[C@H]1OC(=O)C(OC(=O)CC3=CCCC3)[C@H]3[C@@H](C)[C@@H](O)[C@]4(O)OC[C@]13[C@@H]42 (some centres undefined)
- GI50 ([1]; Homo sapiens, NCI60): 40000 nM

SMILES: C=C1[C@@H](O)[C@@]2(O)OC[C@@]34[C@H]1[C@@H](OC(=O)C/C=C(\C)CCCCC)C(=O)O[C@@H]3C[C@H]1C(C)=CC(=O)[C@@H](O)[C@]1(C)[C@@H]24
- GI50 ([1]; Homo sapiens, NCI60): 1.5 nM

SMILES: COC(=O)[C@]12OC[C@]34[C@H]([C@@H](O)[C@@H]1O)[C@@]1(C)[C@H](O)C(=O)C=C(C)[C@@H]1C[C@H]3OC(=O)[C@H](OC(=O)CC(C)C)[C@@H]24 [ISOBRUCEIN A]
- GI50 ([1]; Homo sapiens, NCI60): 17 nM

SMILES: CC(=O)OC(C)(C)/C(C)=C/C(=O)O[C@H]1C(=O)O[C@@H]2C[C@H]3[C@H](C)C(=O)C(O[C@@H]4O[C@H](CO)[C@@H](O)[C@H](O)[C@H]4O)=C[C@]3(C)[C@H]3[C@@H](O)[C@H](O)[C@]4(C(=O)O)OC[C@]32[C@@H]14 [BRUCEOSIDE F]
- GI50 ([1]; Homo sapiens, NCI60): 74000 nM

SMILES: COC(=O)[C@@]12OC[C@]34[C@H]([C@@H](O)[C@@H]1O)[C@@]1(C)[C@H](O)C(=O)C=C(C)[C@@H]1C[C@H]3OC(=O)[C@H](OC(C)=O)[C@@H]24 [ISOBRUCEIN B]
- GI50 ([1]; Homo sapiens, NCI60): 100 nM

SMILES: COC1=C[C@@H](C)[C@@H]2C[C@H]3OC(=O)C[C@H]4C(C)=C(OC)C(=O)[C@H]([C@@]2(C)C1=O)[C@@]34C [QUASSIN]
- IC50 [2]: >30000 nM
- inhibition [3]: inactive
- inhibition (Nucleic Acid): inactive
- inhibition (HEK293): inactive
- IC50 (HeLa): > 2000 nM

SMILES: COC(=O)[C@@]12OC[C@]34[C@H]([C@@H](O)C1O)[C@@]1(C)CC(=O)C(O)=C(C)[C@@H]1C[C@H]3OC(=O)[C@H](OC(=O)CC(C)C(F)(F)F)[C@H]42 (some centres undefined)
- GI50 ([1]; Homo sapiens, NCI60): 28 nM

SMILES: COC(=O)[C@@]12OC[C@]34[C@H]([C@@H](O)C1O)[C@@]1(C)CC(=O)C(O)=C(C)[C@@H]1C[C@H]3OC(=O)[C@H](OC(=O)/C=C(/c1ccccc1)C(F)(F)F)[C@H]42 (some centres undefined)
- GI50 ([1]; Homo sapiens, NCI60): 3600 nM

SMILES: CC1=C[C@H](O)[C@@H](O)[C@]2(C)[C@H]3[C@@]4(O)OC[C@]35[C@H]([C@@H](C)[C@H]4O)[C@@H](O)C(=O)O[C@@H]5C[C@@H]12 [GLAUCARUBOL]
- IC50 [2]: >30000 nM
- GI50 ([1]; Homo sapiens, NCI60): 41000 nM
- IC50 (HeLa): > 2000 nM
